Measured values pooled from the literature.
Compare with care: the assays were run in different laboratories.
Target: Mitogen-activated protein kinase kinase kinase 14 (MAP3K14, Homo sapiens, UniProt Q99558)

CC(C)(C)c1nc2c(s1)c1nc(N)ncc1c1ccc(NS(=O)(=O)c3c(F)cccc3F)c(F)c12 — remaining activity (enzyme activity; inhibitor; radiometric; 1 µM): 104%
C[C@@H](c1cccc(C#N)c1)n1cc(Cl)cc(C(N)=O)c1=N — remaining binding (cell-free assay; competition with immobilised ligand; 1 µM): 93%
N#CCCc1ccc2c(c1)-c1[nH]c3ccc([N+](=O)[O-])cc3c1CC(=O)N2 — remaining signal (cell-free assay; 0.5 µM): 161%
CCCOc1ccc([C@H]2[C@H](C(=O)O)[C@@H](c3ccc4c(c3)OCO4)CN2CC(=O)Nc2c(CC)cccc2CC)cc1 — remaining binding (cell-free assay; competition with immobilised ligand; 1 µM): 85%
Nc1ncnc2occ(-c3ccc(NC(=O)Nc4cc(C(F)(F)F)ccc4F)cc3)c12 — remaining signal (cell-free assay; inhibitor; 20 µM): 93%
CC(C)(O)[C@H]1CC[C@H](Nc2ccc3ncc(-c4cccc(C(F)(F)F)c4)n3n2)CC1 — remaining activity (enzyme activity; inhibitor; 1 µM): 114%
CC(C)(C)c1nc(-c2cccc(NS(=O)(=O)c3c(F)cccc3F)c2F)c(-c2ccnc(N)n2)s1 — remaining activity (enzyme activity; inhibitor; radiometric; 1 µM): 100%
C[C@@H]1CCN(c2nccc(-c3cnn4ncccc34)n2)C1 — remaining binding (binding; competition with immobilised ligand; 1 µM): 72%
